Data taken from ChEMBL document CHEMBL1135936, “6-[2-(Phosphonomethoxy)alkoxy]pyrimidines with antiviral activity” (J Med Chem, 2002).
≈ marks a conversion by molar mass, not a printed value.

Key:
[1] = test system: unidentified adenovirus; test: Effective concentration for the inhibition of adenovirus; assay type: functional, organism-based
Outline: (§1)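 HEL fibroblasts, confluent, infected on day 0 with 100 CCID50 of human adenovirus type 2 or type 3. After 2 h adsorption at 37 °C, virus was removed and replaced by serial compound dilutions. Cytopathic effect was scored microscopically on day 7-10 p.i. to derive EC50 and minimum cytotoxic concentration.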

[2] = test system: Human alphaherpesvirus 3; test: Inhibition of Thymidine kinase deficient (TK-) Varicella-Zoster virus (VZV) 07/1 strain induced cytopathicity n HEL cell line; assay type: functional, organism-based; conditions: Human alphaherpesvirus 3, tk-07, HEL
Outline: (§2)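 Inhibition of virus-induced cytopathicity in confluent cell cultures in 96-well plates inoculated with 100 CCID50 of virus; 1 CCID50 is the virus dose infecting 50% of cultures. EC50 is based on reduction of cytopathicity.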

[3] = test system: L1210; test: (§3) In vitro cytotoxicity against L1210 mouse leukemia cells; assay type: functional; set-up: concentration or dose not given beside the values
Outline: (§4)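 Cells were grown for 72 h at a constant compound concentration of 10 µM, then counted. Growth inhibition is given relative to cell counts in control cultures grown in medium without compound. Lines: mouse L1210 and L929, human HeLaS3 and CCRF-CEM.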

[4] = test system: CCRF-CEM; test: Inhibition of Human immunodeficiency virus (HIV)-2 ROD strain induced cytopathicity in CEM cell line; assay type: functional, cell-based
Outline: (§5)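 CEM cells were infected with 100 CCID50 per mL of HIV-1 (IIIB) or HIV-2 (ROD). Cells were seeded into wells containing dilutions of compound and incubated 4 days at 37 °C. CEM giant cell formation was then examined microscopically.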

[5] = test system: E6SM; test: Inhibition of Herpes simplex virus-1, KOS strain induced cytopathicity in E6SM cell line; assay type: functional, cell-based; conditions: Homo sapiens; outline: as §2
[6] = test system: CCRF-CEM; test: Inhibition of Human immunodeficiency virus (HIV) -1 III B strain induced cytopathicity in CEM cell line; assay type: functional, cell-based; outline: as §5
[7] = test system: L929; test: (§6) In vitro cytotoxicity against murine L929 cells; assay type: functional, Mus musculus; set-up: concentration or dose not given beside the values; outline: as §4
[8] = test system: HEL; test: Inhibition of Varicella-Zoster virus (VZV) YS strain induced cytopathicity in HEL cell line; assay type: functional, cell-based; conditions: Homo sapiens; outline: as §2
[9] = test system: HEL; test: Inhibition of Varicella-Zoster virus (VZV) OKA strain induced cytopathicity in HEL cell line; assay type: functional, cell-based; conditions: Homo sapiens; outline: as §2
[10] = test system: CCRF-CEM; test: In vitro cytotoxicity against CCRF-CEM lymphoblastoid cells; assay type: functional, Homo sapiens; outline: as §4
[11] = test system: HEL; test: Inhibition of Thymidine kinase deficient (TK-) Varicella-Zoster virus (VZV) YS/R strain induced cytopathicity in HEL cell line; assay type: functional, cell-based; conditions: Homo sapiens; outline: as §2
[12] = test system: HeLa; test: (§7) In vitro cytotoxicity against human cervix carcinoma HeLa S3 cells; assay type: functional; set-up: concentration or dose not given beside the values; outline: as §4
[13] = test system: Moloney murine sarcoma virus; test: Inhibition of moloney sarcoma virus (MSV) induced cytopathicity in C3H/3T3 embryo fibroblast cells; assay type: functional, organism-based
Outline: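 C3H/3T3 murine embryo fibroblasts were seeded in 48-well plates and infected 24 h later with 80 focus-forming units of MSV. MSV stock was prepared from tumours in NMRI mice. Virus adsorbed for 10-120 min at 37 °C, then fresh medium with compound dilutions was added. Transformation was examined microscopically after 6 days.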

[14] = test system: E6SM; test: Inhibition of thymidine kinase deficient Herpes simplex virus-1 VMW 1837 strain induced cytopathicity in E6SM cell line; assay type: functional, cell-based; conditions: Homo sapiens; outline: as §2
[15] = test system: E6SM; test: Inhibition of Herpes simplex virus-2 (G strain) induced cytopathicity in E6SM cell line; assay type: functional, cell-based; conditions: Homo sapiens; outline: as §2
[16] = test system: CCRF-CEM; test: (§8) In vitro cytotoxicity against CCRF-CEM T lymphoblastoid cells; assay type: functional, Homo sapiens; set-up: concentration or dose not given beside the values; outline: as §4
[17] = test system: CCRF-CEM; test: Inhibitory activity against CCRF-CEM cells; assay type: functional, cell-based; conditions: Homo sapiens
Outline: (§9)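 CCRF-CEM, L1210 and L929 cells were grown with compound for 72 h and then counted. Cell growth inhibition is expressed relative to untreated control cultures, and IC50 is given in µM.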

[18] = test system: L1210; test: Inhibitory activity against L1210 cells; assay type: functional, cell-based; conditions: Mus musculus; outline: as §9
[19] = test system: HEL; test: Inhibitory activity against HEL cell proliferation; assay type: functional, cell-based; conditions: Homo sapiens
[20] = test system: L929; test: Inhibitory activity against L929 cells; assay type: functional, cell-based; conditions: Mus musculus; outline: as §9
[21] = test system: L1210; test: as §3; assay type: functional; outline: as §4
[22] = test system: L929; test: as §6; assay type: functional, Mus musculus; outline: as §4
[23] = test system: CCRF-CEM; test: as §8; assay type: functional, Homo sapiens; outline: as §4
[24] = test system: unidentified adenovirus; test: In vitro antiadenovirus activity; assay type: functional, organism-based; outline: as §1
[25] = test system: HeLa; test: as §7; assay type: functional; outline: as §4

SMILES | EC50 [2] [mg/L] | Control [3] [%] | EC50 [4] [mg/L] | EC50 [5] [mg/L] | EC50 [6] [mg/L] | Control [7] [%] | EC50 [8] [mg/L] | EC50 [9] [mg/L] | EC50 [11] [mg/L] | Control [12] [%] | EC50 [13] [mg/L] | EC50 [14] [mg/L] | EC50 [15] [mg/L] | Control [16] [%] | other results
Nc1ncnc2c1ncn2C[C@@H](CO)OCP(=O)(O)O | – | – | – | – | – | – | – | – | – | – | – | – | – | – | EC50 [1]: 0.24 mg/L (≈ 0.792 µM)
Nc1cc(OCCOCP(=O)(O)O)ncn1 | > 50 | 81 | > 100 | > 16 | > 100 | 84 | > 50 | > 50 | > 50 | 86 | 13 (≈ 52.2 µM) | > 16 | > 16 | – | Control [10]: 95%
CN(C)c1cc(=O)n(CCOCP(=O)(O)O)c(N)n1 | > 50 | 90 | > 100 | > 80 | > 100 | 99 | > 50 | > 50 | > 50 | 92 | 105 (≈ 359 µM) | > 80 | > 80 | 98 | –
CSc1nc(N)cc(OCCOCP(=O)(O)O)n1 | > 50 | 96 | 33 (≈ 112 µM) | > 80 | 51 (≈ 173 µM) | 92 | > 50 | > 50 | > 50 | 79 | > 40 | > 80 | > 80 | 87 | –
Nc1cc(=O)n(CCOCP(=O)(O)O)c(N)n1 | > 50 | 76 | 25 (≈ 94.6 µM) | 240 (≈ 908 µM) | 80 (≈ 303 µM) | 96 | > 50 | 32 (≈ 121 µM) | > 50 | 93 | 2.92 (≈ 11.1 µM) | > 400 | > 400 | 95 | –
Nc1nc(O)cc(NC2CC2)n1 | > 50 | – | > 100 | > 400 | > 100 | – | > 50 | > 50 | > 50 | – | 133 (≈ 800 µM) | > 400 | > 400 | – | –
Nc1cc(OCCOCP(=O)(O)O)nc(N)n1 | 2.5 (≈ 9.46 µM) | 62 | 0.43 (≈ 1.63 µM) | 6.5 (≈ 24.6 µM) | 0.8 (≈ 3.03 µM) | 61 | 1.1 (≈ 4.16 µM) | 1.2 (≈ 4.54 µM) | 1.6 (≈ 6.06 µM) | 89 | 0.04 (≈ 0.151 µM) | 9.6 (≈ 36.3 µM) | 24 (≈ 90.8 µM) | 63 | IC50 [17]: 12.4 µM; IC50 [18]: 25 µM; IC50 [19]: 50 mg/L (≈ 189 µM); IC50 [20]: 25 µM
CC(C)OP(=O)(COCCSc1cc(N)nc(N)n1)OC(C)C | > 50 | – | 52 (≈ 143 µM) | > 400 | 47 (≈ 129 µM) | – | > 50 | > 50 | > 50 | – | – | > 400 | > 400 | – | –
Nc1cc(O)ncn1 | > 50 | – | > 100 | > 400 | > 100 | – | > 50 | > 50 | > 50 | – | – | > 400 | > 400 | – | –
Nc1nc(NC2CC2)cc(=O)n1CCOCP(=O)(O)O | > 50 | – | > 100 | > 16 | > 100 | – | > 50 | > 50 | > 50 | – | – | > 16 | > 16 | – | –
Nc1nc(OCCOCP(=O)(O)O)cc(OCCOCP(=O)(O)O)n1 | > 50 | 77 | 80 (≈ 198 µM) | 240 (≈ 595 µM) | 57 (≈ 141 µM) | 56 | > 50 | 50 (≈ 124 µM) | > 50 | 72 | 43 (≈ 107 µM) | 240 (≈ 595 µM) | > 400 | 109 | –
CN(C)c1cc(O)nc(N)n1 | > 50 | – | > 100 | > 400 | > 100 | – | > 50 | > 50 | > 50 | – | 132 (≈ 856 µM) | > 400 | > 400 | – | –
Nc1nc(OCCOCP(=O)(O)O)cc(=O)n1CCOCP(=O)(O)O | > 50 | – | > 100 | > 400 | > 100 | – | > 50 | > 50 | > 50 | 72 | 107 (≈ 265 µM) | > 400 | > 400 | – | Control [21]: 80%; Control [22]: 77%; Control [23]: 101%
CC(C)OP(=O)(COCCOc1cc(N)ncn1)OC(C)C | > 50 | – | > 20 | > 400 | > 20 | – | > 50 | > 50 | > 50 | – | – | > 400 | > 400 | – | –
Nc1cc(SCCOCP(=O)(O)O)nc(N)n1 | 20 (≈ 71.4 µM) | 83 | 3 (≈ 10.7 µM) | 29 (≈ 103 µM) | 5.5 (≈ 19.6 µM) | 88 | 7 (≈ 25 µM) | 7.5 (≈ 26.8 µM) | 15 (≈ 53.5 µM) | 98 | 1.7 (≈ 6.07 µM) | 48 (≈ 171 µM) | ≥ 80 | 89 | EC50 [19]: 50 mg/L (≈ 178 µM); EC50 [24]: 78 mg/L (≈ 278 µM)
Cc1cc(=O)n(CCOCP(=O)(O)O)c(N)n1 | > 50 | 95 | > 100 | > 400 | > 100 | 81 | > 50 | > 50 | > 50 | 83 | 122 (≈ 464 µM) | > 400 | > 400 | 100 | –
CN(C)c1cc(OCCOCP(=O)(O)O)nc(N)n1 | > 50 | 88 | > 100 | > 400 | > 100 | 104 | > 50 | > 50 | > 50 | 89 | 133 (≈ 455 µM) | > 400 | > 400 | 104 | –
Nc1cc(=O)n(CCOCP(=O)(O)O)cn1 | > 50 | 98 | > 100 | > 400 | > 100 | 90 | > 50 | > 50 | > 50 | 94 | 138 (≈ 554 µM) | > 400 | > 400 | 86 | –
Cc1cc(OCCOCP(=O)(O)O)nc(N)n1 | > 50 | 99 | > 100 | > 400 | > 100 | 85 | > 50 | > 50 | > 50 | 87 | 89 (≈ 338 µM) | > 400 | > 400 | 95 | –
Nc1cc(O)nc(SCCOCP(=O)(O)O)n1 | > 50 | – | > 100 | 240 (≈ 853 µM) | > 100 | – | > 50 | > 50 | > 50 | – | 72 (≈ 256 µM) | > 400 | > 400 | – | –
Nc1nc(NC2CC2)cc(OCCOCP(=O)(O)O)n1 | > 50 | – | > 100 | 240 (≈ 789 µM) | > 100 | – | > 50 | > 20 | > 50 | – | > 40 | 240 (≈ 789 µM) | > 80 | – | Control [21]: 71%; Control [22]: 93%; Control [23]: 87%; Control [25]: 88%
Nc1ncnc2c1ncn2CCOCP(=O)(O)O [ADEFOVIR] | 10 (≈ 36.6 µM) | – | 2.5 (≈ 9.15 µM) | 7 (≈ 25.6 µM) | 1.8 (≈ 6.59 µM) | – | 10 (≈ 36.6 µM) | 10 (≈ 36.6 µM) | 10 (≈ 36.6 µM) | – | 0.25 (≈ 0.915 µM) | 7 (≈ 25.6 µM) | 7 (≈ 25.6 µM) | – | –
Nc1nc(N)c2ncn(CCOCP(=O)(O)O)c2n1 [PMEDAP] | – | – | – | – | – | – | – | – | – | – | – | – | – | – | EC50 [1]: 47 mg/L (≈ 163 µM)
